In one test the test system is A549. The experiment in a line: Growth inhibition of human A549 cells expressing p53 after 7 days by celltiter-glo assay. The following applies: A549, 168 h. Type of test: functional. (Cellular ATP, detected with luciferase, serves as a proxy for viable cell number.)
The subject of the next test is SK-OV-3. As to the kind of experiment: Growth inhibition of human SKOV3 cells after 7 days by celltiter-glo assay. The class given is functional. The following applies: SK-OV-3, 168 h.
The test system of the next test is MCF7. As to the kind of experiment: Growth inhibition of human MCF7 cells after 7 days by celltiter-glo assay. Type of test: functional. The following applies: MCF7, 168 h.
A short description of test [1]: Growth inhibition of human p53 deficient Hep3B cells after 7 days by celltiter-glo assay. Type of test: functional, Hep 3B2. The following applies: 168 h. Summed up:
(§1)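 Cells seeded at 500 per well in 384-well plates. Compounds came from 30 mM DMSO stocks, serially diluted and tested in quadruplicate. Incubation was 7 d at 37 °C under 5% CO2. Calcein AM (10 μM) and EthD-1 were added, followed by a fluorescence read. CellTiter-Glo lysis was then done for 10 min at room temperature, with a luminescence read. GI50 came from curve fitting.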

Test [2] relates to SF-268. As to the kind of experiment: Ratio of compound GI50 to chlorambucil GI50 for human SF268 cells. Type of test: functional.
The next test deals with DU-145. As to the kind of experiment: Growth inhibition of human DU145 cells after 7 days by celltiter-glo assay. Type of test: functional. The following applies: DU-145, 168 h.
Test [3] deals with SF-268. The experiment in a line: Growth inhibition of human SF268 cells after 7 days by celltiter-glo assay. The class given is functional. The following applies: SF-268, 168 h.
The subject of another test is HT-29. As to the kind of experiment: Growth inhibition of human HT-29 cells after 7 days by celltiter-glo assay. The following applies: HT-29, 168 h. The class given is functional.
Another test has as its system HCT-15. The experiment in a line: Growth inhibition of human HCT15 cells after 7 days by celltiter-glo assay. The class given is functional. The following applies: HCT-15, 168 h.
Test [4] can be described thus: Growth inhibition of human p53 deficient H1299 cells after 7 days by celltiter-glo assay. Type of test: functional. The following applies: NCI-H1299, 168 h. In short, it runs like this: as §1
For a further test, the system named is NCI-H460. The experiment in a line: Growth inhibition of human NCI-H460 cells after 7 days by celltiter-glo assay. Type of test: functional. The following applies: NCI-H460, 168 h.

Some results are limits rather than exact numbers.

This note sets out measurements from ChEMBL document CHEMBL1275392, “Assessment of chemoselective neoglycosylation methods using chlorambucil as a model” (2010).

The term GI50 denotes the concentration at which growth is held to half of that of the control. Read a low GI50 as greater sensitivity of the cells. On to `CON(CCCc1ccc(N(CCCl)CCCl)cc1)[C@@H]1O[C@H]2[C@H](OC(=O)[C@H]2O)[C@H]1O`, for which the 50% growth inhibitory concentration (GI50) in the test on A549 is 3.7 µM; in the test with SK-OV-3, 5.2 µM; in the test with MCF7, 1.1 µM; in [1], 1.3 µM; with DU-145, 1.9 µM; in the test with SF-268 [3], 0.46 µM. Besides, the GI50 in the test on HT-29 is 3.6 µM; with HCT-15, 0.99 µM; in [4], 0.4 µM; with NCI-H460 it was 3.8 µM. In addition, in the test with SF-268 [2], the RatioGI50 was determined as 12.
For `CO[C@@H]1[C@@H](OC(N)=O)[C@@H](O)C(N(CCCc2ccc(N(CCCl)CCCl)cc2)OC)OC1(C)C` (stereo partly specified), the concentration for 50% growth inhibition (GI50) is 5.8 µM in the test with A549; 5.4 µM in the test with SK-OV-3; 4.8 µM in the test with MCF7; 6 µM in [1]; 6.7 µM with DU-145; 5.1 µM with SF-268 [3]. Besides, the GI50 was 6 µM in the test with HT-29, 1.7 µM in the test with HCT-15, 1.3 µM in test [4] and 9.7 µM in the test on NCI-H460.
As for `CON(CCCc1ccc(N(CCCl)CCCl)cc1)C1O[C@@H](CO)[C@H](O)[C@@H](O)[C@@H]1O` (stereo partly specified), the 50% growth inhibitory concentration (GI50) with A549 was 3.3 µM; in the test with SK-OV-3, 2.5 µM; with MCF7, 3.2 µM; in test [1], 3.9 µM; with DU-145, 4.8 µM; in the test with SF-268 [3], 2 µM. In addition, the GI50 in the test with HT-29 was 2.9 µM; with HCT-15 it was 0.88 µM; in [4], 0.55 µM; with NCI-H460 it was 8 µM.
Regarding `CON(CCCc1ccc(N(CCCl)CCCl)cc1)C1O[C@H](C)[C@H](O)[C@H](O)[C@H]1O` (stereo partly specified), the GI50 was determined as 9.6 µM with A549; 1.7 µM in the test on SK-OV-3; 3 µM in the test on MCF7; 2.6 µM in test [1]; 4.1 µM in the test on DU-145; 1.7 µM in the test on SF-268 [3]. Also, the GI50 with HT-29 was determined as 6.7 µM; in the test on HCT-15, 0.82 µM; in test [4], 3.5 µM; in the test on NCI-H460, 5.9 µM.
As for `CON(CCCc1ccc(N(CCCl)CCCl)cc1)C1OC[C@H](O)[C@@H](O)[C@H]1O` (stereo partly specified), the concentration for 50% growth inhibition (GI50) with A549 was 2.2 µM; in the test with SK-OV-3, 1.8 µM; with MCF7, 0.94 µM; in [1] it was 3 µM; with DU-145 it was 3.9 µM; with SF-268 [3] it was 1.2 µM. In addition, the concentration for 50% growth inhibition (GI50) turned out to be 2.4 µM in the test on HT-29, 0.95 µM in the test with HCT-15, 0.88 µM in test [4] and 5.8 µM with NCI-H460.
Regarding `CON(CCCc1ccc(N(CCCl)CCCl)cc1)[C@H]1O[C@H](COCc2ccccc2)[C@@H](OCc2ccccc2)[C@@H]1OCc1ccccc1`, the GI50 in the test with A549 was > 100 µM; in the test with SK-OV-3, > 100 µM; in the test on MCF7 it was 82 µM; in test [1], > 100 µM; in the test with DU-145 it was > 100 µM; with SF-268 [3], 80 µM. In addition, the concentration for 50% growth inhibition (GI50) in the test on HT-29 is 47 µM; in the test on HCT-15, 64 µM; in test [4] it was > 100 µM; with NCI-H460 it was > 100 µM.
Turning to `CON(CCCc1ccc(N(CCCl)CCCl)cc1)[C@H]1OC[C@H](O)[C@@H](O)[C@@H]1O`, the GI50 in the test on A549 came out at 2.2 µM; in the test with SK-OV-3 it was 2.4 µM; in the test on MCF7, 1.2 µM; in test [1], 1.6 µM; with DU-145 it was 2.2 µM; with SF-268 [3], 1.5 µM. Besides, the GI50 in the test with HT-29 was found to be 1.5 µM; in the test with HCT-15 it was 0.83 µM; in test [4], 0.93 µM; with NCI-H460 it was 2.9 µM.
With `CON(CCCc1ccc(N(CCCl)CCCl)cc1)[C@@H]1O[C@H](CO)[C@@H](O)[C@H](O)[C@H]1F`, the GI50 in the test with A549 was found to be 2.6 µM; with SK-OV-3, 2 µM; in the test with MCF7, 7.3 µM; in test [1] it was 3.2 µM; with DU-145, 4.2 µM; in the test on SF-268 [3], 2.2 µM. The GI50 in the test on HT-29 amounted to 2.4 µM; in the test on HCT-15 it was 1.08 µM; in test [4] it was 1.2 µM; in the test on NCI-H460, 6.4 µM.
Regarding `CON(CCCc1ccc(N(CCCl)CCCl)cc1)C1O[C@@H](CO)[C@H](O)[C@H](O)[C@@H]1O` (stereo partly specified), the GI50 was 3.5 µM with A549; 3.1 µM with SK-OV-3; 9 µM in the test with MCF7; 2.5 µM in [1]; 6 µM in the test on DU-145; 3.2 µM in the test on SF-268 [3]. The concentration for 50% growth inhibition (GI50) in the test on HT-29 is 2.2 µM; in the test with HCT-15, 1.7 µM; in test [4], 1.3 µM; with NCI-H460, 10.4 µM.
